From PMC5600292 (Biochimica et biophysica acta, 2017)
Like-named read-outs stand apart in the source and are kept apart here.

Experiments:
[1] = target: T1, human recombinant thrombin wild-type (WT) (Homo sapiens, UniProt P00734); conditions: WT IIa, mean ± SEM, cited from earlier work; for Km / kcat: SEM
[2] = target: human recombinant thrombin W60dA (Homo sapiens, UniProt P00734, W413A); conditions: W60dA IIa, mean ± SEM, cited from earlier work; for Km / kcat: SEM
[3] = system: human recombinant thrombin Y60aA; conditions: cited from earlier work; for Km / kcat / kcat/Km: Y60aA IIa, mean ± SEM; for Km / kcat: SEM; for fold decrease in kcat relative to WT thrombin / fold increase in Km relative to WT thrombin: Y60aA thrombin
[4] = target: T2, human recombinant thrombin L99A (Homo sapiens, UniProt P00734, L459A); conditions: cited from earlier work; for Km / kcat / kcat/Km: L99A IIa, mean ± SEM; for Km / kcat: SEM
[5] = target: T3, human recombinant thrombin I174A (Homo sapiens, UniProt P00734, I542A); conditions: cited from earlier work; for Km / kcat / kcat/Km: I174A IIa, mean ± SEM; for Km / kcat: SEM
[6] = target: human recombinant thrombin W215A (Homo sapiens, UniProt P00734, W590A); conditions: cited from earlier work; for Km / kcat / kcat/Km: W215A IIa, mean ± SEM; for Km / kcat: SEM; for fold reduction of kcat/Km relative to WT thrombin: prior studies
[7] = target: human recombinant thrombin W215A/E217A (WE) (Homo sapiens, UniProt P00734, E592A/W590A); conditions: cited from earlier work; for Km / kcat / kcat/Km: WE (W215A/E217A) IIa, mean ± SEM; for Km / kcat: SEM; for fold decrease in Km relative to WT thrombin: WE thrombin
[8] = target: T1, human recombinant thrombin wild-type (WT); experiment: HPLC-based kinetic assay of thrombin-catalyzed hydrolysis of FXIII; type: biochemical; conditions: WT IIa, pH 7.4, 25 °C, average of at least three independent experiments ± SEM
In short: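 Recombinant human thrombin hydrolysed acetylated, amidated FXIII (28–41) activation peptides with V, L, F, W or Y at position 34 (final 75–2500 µM). Reactions ran at 25 °C in 50 mM H3PO4, 100 mM NaCl, 0.1% PEG, pH 7.4, with 6 nM–1 µM thrombin, and kept <17% hydrolysis in 30 min. Timed aliquots were quenched with 12.5% H3PO4. The (28–37) product was quantified by C18 RP-HPLC against calibration curves, giving initial velocities. These were fit to V = Vmax/(1 + Km/[S]), and kcat came from thrombin concentration. Runs were in triplicate.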

[9] = target: T2, human recombinant thrombin L99A; experiment: HPLC-based kinetic assay of FXIII AP hydrolysis, L99A thrombin; type: biochemical; conditions: L99A IIa, HPLC assay, pH 7.4, 25 °C, average of at least three independent experiments ± SEM
In short: (§1)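 Synthetic Ac-/-NH2 FXIII (28–41) AP peptides (V34, L34, F34, W34, Y34) were used at 75–2500 µM final in 50 mM H3PO4, 100 mM NaCl, 0.1% PEG, pH 7.4, 25 °C. Recombinant human thrombin (6 nM–1 µM) started the reaction; aliquots were quenched with 12.5% H3PO4, keeping hydrolysis below 17% in 30 min. The (28–37) product was quantified by RP-HPLC against calibration curves. Initial velocities were fitted to V = Vmax/(1+Km/[S]), kcat taken from thrombin concentration, in triplicate.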

[10] = target: T3, human recombinant thrombin I174A; experiment: HPLC-based kinetic assay of FXIII AP hydrolysis, I174A thrombin; type: biochemical; conditions: for kcat/Km / Km / kcat: I174A IIa, HPLC assay, pH 7.4, 25 °C, average of at least three independent experiments ± SEM; for Km / kcat: SEM
In short: as §1

[11] = system: WT recombinant human thrombin; experiment: Gel electrophoresis; type: biochemical; conditions: 1 µM FXIII variant, 30 nM thrombin, 37°C
In short: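 Full-length FXIII-A V34X variants were expressed GST-tagged in E. coli BL21(DE3) Gold by auto-induction, then freed from the tag by on-column PreScission digestion. 1 µM variant was incubated with 30 nM WT recombinant human thrombin at 37°C. Aliquots were taken at 1–30 min, quenched with 6 µM PPACK plus reducing buffer, and frozen at −80°C. Samples ran on 8% SDS-PAGE with Coomassie stain; densitometry followed the 83 kDa intact and 79 kDa cleaved bands.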

Molecule	Km [1] [µM]	kcat [1] [s⁻¹]	kcat/Km [1] [M⁻¹ s⁻¹]	Km [2] [µM]	kcat [2] [s⁻¹]	kcat/Km [2] [M⁻¹ s⁻¹]	Km [3] [µM]	kcat [3] [s⁻¹]	kcat/Km [3] [M⁻¹ s⁻¹]	fold decrease in kcat relative to WT thrombin [3] [fold]	Km [4] [µM]	kcat [4] [s⁻¹]	kcat/Km [4] [M⁻¹ s⁻¹]	fold decrease in kcat relative to WT thrombin ([4]; L99A thrombin)	Km [6] [µM]	kcat [6] [s⁻¹]	kcat/Km [6] [M⁻¹ s⁻¹]	Km [7] [µM]	kcat [7] [s⁻¹]	kcat/Km [7] [M⁻¹ s⁻¹]	other results
Ac-TVELQGLVPRGVNL-NH2 [FXIII (28–41) L34 AP]	315 ± 42	22.9 ± 0.003	73000 ± 1200	1000 ± 201	5.07 ± 0.021	5100 ± 1000	696 ± 116	0.37 ± 0.012	530 ± 120	54 to 61	1930 ± 354	5.94 ± 0.02	3100 ± 200	3–4 fold	3620 ± 470	5.31 ± 0.002	1500 ± 200	142 ± 28	0.052 ± 0.003	370 ± 100	fold increase in Km relative to WT thrombin [3]: 2 fold; fold advantage in kcat/Km relative to V34 ([4]; L99A thrombin): 7 fold; Km [5]: 1110 ± 247 µM; kcat [5]: 10.2 ± 0.04 s⁻¹; kcat/Km [5]: 9100 ± 2000 M⁻¹ s⁻¹; fold decrease in kcat relative to WT thrombin ([5]; I174A thrombin): 2 fold; fold decrease in Km relative to WT thrombin [7]: 2 fold
Ac-TVELQGYVPRGVNL-NH2 [FXIII (28–41) Y34 AP]	–	–	–	–	–	–	–	–	–	–	–	–	–	–	–	–	–	–	–	–	kcat/Km [8]: 4600 ± 900 M⁻¹ s⁻¹; Km ([8]; SEM): 484 ± 88 µM; kcat ([8]; SEM): 2.23 ± 0.18 s⁻¹; kcat/Km [9]: 39000 ± 9800 M⁻¹ s⁻¹; Km ([9]; SEM): 347 ± 80 µM; kcat ([9]; SEM): 13.5 ± 1.4 s⁻¹; kcat/Km [10]: 3300 ± 2000 M⁻¹ s⁻¹; Km [10]: 349 ± 120 µM; kcat [10]: 1.17 ± 0.16 s⁻¹; fold decrease in Km relative to WT thrombin ([10]; I174A thrombin, current work): 1.4 fold; fold decrease in kcat relative to WT thrombin ([10]; I174A thrombin, current work): 2 fold
Ac-TVELQGFVPRGVNL- NH2 [FXIII (28–41) F34 AP]	442 ± 93	6.27 ± 0.54	14000 ± 3000	435 ± 98	1.46 ± 0.15	3400 ± 800	–	–	–	–	570 ± 125	2.71 ± 0.3	4800 ± 120	2 fold	437 ± 81	1.97 ± 0.14	4500 ± 900	190 ± 43	0.07 ± 0.007	360 ± 80	kcat/Km [10]: 6600 ± 690 M⁻¹ s⁻¹; Km [10]: 920 ± 88 µM; kcat [10]: 6.08 ± 0.25 s⁻¹; fold decrease in kcat relative to WT thrombin ([6]; W215A thrombin): 3 fold; fold reduction of kcat/Km relative to WT thrombin ([6]; W215A thrombin): 3 fold; fold decrease in Km relative to WT thrombin [7]: 2 fold
Ac-TVELQGVVPRGVNL-NH2 [FXIII (28–41) V34 AP]	298 ± 42	2.57 ± 0.005	8600 ± 1000	1380 ± 422	0.86 ± 0.046	630 ± 190	678 ± 120	0.048 ± 0.0032	71 ± 13	54 to 61	2070 ± 414	0.89 ± 0.07	430 ± 100	3–4 fold	2370 ± 372	5.53 ± 0.017	2300 ± 700	745 ± 98	0.117 ± 0.008	160 ± 20	fold increase in Km relative to WT thrombin [3]: 2 fold; Km [5]: 204 ± 36 µM; kcat [5]: 5.37 ± 0.01 s⁻¹; kcat/Km [5]: 26000 ± 100 M⁻¹ s⁻¹; fold increase in kcat relative to WT thrombin ([5]; I174A thrombin): 2 fold; fold reduction of kcat/Km relative to WT thrombin ([6]; W215A thrombin): 4 fold
FXIII V34: full-length recombinant FXIII-A V34 expressed in E. coli (protein, UniProt P00488 1-732, looked up, full-length) MSETSRTAFGGRRAVPPNNSNAAEDDLPTVELQGVVPRGVNLQEFLNVTSVHLFKERWDTNKVDHHTDKYENNKLIVRRGQSFYVQIDFSRPYDPRRDLFRVEYVIGRYPQENKGTYIPVPIVSELQSGKWGAKIVMREDRSVRLSIQSSPKCIVGKFRMYVAVWTPYGVLRTSRNPETDTYILFNPWCEDDAVYLDNEKEREEYVLNDIGVIFYGEVNDIKTRSWSYGQFEDGILDTCLYVMDRAQMDLSGRGNPIKVSRVGSAMVNAKDDEGVLVGSWDNIYAYGVPPSAWTGSVDILLEYRSSENPVRYGQCWVFAGVFNTFLRCLGIPARIVTNYFSAHDNDANLQMDIFLEEDGNVNSKLTKDSVWNYHCWNEAWMTRPDLPVGFGGWQAVDSTPQENSDGMYRCGPASVQAIKHGHVCFQFDAPFVFAEVNSDLIYITAKKDGTHVVENVDATHIGKLIVTKQIGGDGMMDITDTYKFQEGQEEERLALETALMYGAKKPLNTEGVMKSRSNVDMDFEVENAVLGKDFKLSITFRNNSHNRYTITAYLSANITFYTGVPKAEFKKETFDVTLEPLSFKKEAVLIQAGEYMGQLLEQASLHFFVTARINETRDVLAKQKSTVLTIPEIIIKVRGTQVVGSDMTVTVEFTNPLKETLRNVWVHLDGPGVTRPMKKMFREIRPNSTVQWEEVCRPWVSGHRKLIASMSSDSLRHVYGELDVQIQRRPSM	–	–	–	–	–	–	–	–	–	–	–	–	–	–	–	–	–	–	–	–	time at which cleavage started to be visible ([11]; SDS-PAGE): 2 min; cleavage of full-length FXIII by thrombin at 10 min ([11]; SDS-PAGE densitometry): 50%; time to full cleavage of full-length FXIII ([11]; SDS-PAGE densitometry): ~30 min
